High-throughput results from PubChem BioAssay.
Neddylation inh: cullin neddylation inhibition | P61081+Q13564 | TR-FRET cullin neddylation, biochemical | calls only at 25 µM | 360,000 tested, 0.58% active | AID 651699; in the data active means inhibition above about 36%
IMP-1 inh-1: inhibitors of Pseudomonas aeruginosa IMP-1 metallo-beta-lactamase | purified IMP-1, nitrocefin hydrolysis, epi-absorbance fluorescence | inhibition, % at 5.6 µM | 290,000 tested, 0.45% active;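 active means inhibition above the mean plus 3 SD of all compounds in the same screening run, cut at about 4.5% in these data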;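 further: 0% = IMP-1 with DMSO and 100% = DMSO wells lacking enzyme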
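assay system = purified recombinant IMP-1 metallo-beta-lactamase enzyme | schedule = 15 min preincubation plus 25 min reaction at 25 °C | signal = Epi-absorbance fluorescence, 480 nm excitation, 530 nm emission | read-out basis = percent inhibition from optical density relative to buffer-blank wells | controls = IMP-1 with DMSO as 0%, enzyme-free DMSO as 100%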
procasp7 counter: activates human procaspase-7, counter-screen for procaspase-3 activators | P55210 | recombinant procaspase-7, Ac-DEVD-pNA absorbance 405 nm; D23A/D198A/D206A triple mutant, cannot self-cleave; scale: DMSO 0, 5 µM enzyme 100 | activation, % at 8.5 µM | 330,000 tested, 0.093% active | AID 463210;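 active means percent activation above the screen-wide mean plus 3 SD, cut at about 25% in these data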
Target sequence (P55210 whole entry D23A/D198A/D206A): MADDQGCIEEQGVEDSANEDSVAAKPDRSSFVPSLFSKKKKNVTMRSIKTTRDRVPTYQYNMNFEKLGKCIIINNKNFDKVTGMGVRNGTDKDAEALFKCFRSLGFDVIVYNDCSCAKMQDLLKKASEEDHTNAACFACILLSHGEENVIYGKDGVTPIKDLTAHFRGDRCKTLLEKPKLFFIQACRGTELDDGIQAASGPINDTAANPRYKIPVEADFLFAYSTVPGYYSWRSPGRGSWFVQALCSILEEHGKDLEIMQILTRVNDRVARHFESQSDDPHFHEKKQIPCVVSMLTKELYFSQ
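Assay system – Uncleavable procaspase-7 mutant enzyme · Quantity – 2 µM procaspase-7 mutant as dispensed · Times – 1 h preincubation, 2 h reaction · Dosing – single nominal 8.5 µM compound dose, 0.8% DMSO final · Buffer or medium – Zinc-free 50 mM HEPES buffer, pH 7.4, with NaCl and Triton X-100 · Detection – Epi-absorbance of released pNA at 405 nm, two timepoints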
PolyA inh: yeast polyadenylation inhibition; S. cerevisiae SKY197-pL101 polyadenylation reporter, beta-gal luminescence; efflux-impaired pdr1/pdr3 knockout yeast; score 100 = 6 SD above DMSO; activity score, % at 12 µM; 300,000 tested, 0.02% active; AID 1875;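 active means lowest replicate activity score at least 50, where 100 means six control SD above control mean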;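 further: yeast exposed to compound for 9 h at 30 °C; higher score means more reporter readthrough which indicates perturbed polyadenylation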
VIM-2 inh: inhibitors of Pseudomonas aeruginosa VIM-2 metallo-beta-lactamase; inhibition, % at 5.6 µM; purified VIM-2, nitrocefin hydrolysis, epi-absorbance fluorescence; 290,000 tested, 0.89% active;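 active means inhibition above the mean of all tested compounds plus 3 SD, cutoff set per screening run, cut at about 7.5% in these data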;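 further: red hydrolysis product quenches plate fluorescence so inhibitors raise well fluorescence; 0% = enzyme with DMSO and 100% = DMSO without enzyme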
procasp3 activ: activators of human procaspase-3; P42574; recombinant procaspase-3 D3A, Ac-DEVD-pNA absorbance 405 nm; activation, % at 8.5 µM; 330,000 tested, 0.11% active; AID 463141;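 active means activation above the mean of all tested compounds plus 3 SD, cut at about 21% in these data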;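 further: 0% = DMSO alone and 100% = DMSO wells spiked with extra 5 µM PC-3 D3A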
Target sequence (P42574 whole entry D9A/D28A/D175A): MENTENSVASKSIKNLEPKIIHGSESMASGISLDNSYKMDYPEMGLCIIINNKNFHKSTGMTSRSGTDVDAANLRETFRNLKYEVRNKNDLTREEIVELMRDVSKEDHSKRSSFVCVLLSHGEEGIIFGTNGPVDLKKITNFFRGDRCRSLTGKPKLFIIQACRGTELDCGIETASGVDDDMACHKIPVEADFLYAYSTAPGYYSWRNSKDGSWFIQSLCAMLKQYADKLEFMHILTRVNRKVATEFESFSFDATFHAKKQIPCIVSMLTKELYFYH
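Test system: Procaspase-3 D3A mutant; medium: Zinc-free HEPES/NaCl buffer with 0.01% Triton X-100 at pH 7.4; reagent: DEVD-pNA substrate; doses: one concentration, 8.5 µM nominal, 0.8% DMSO; times: 1 h preincubation plus 2 h reaction at 25 °C; signal: Epi-absorbance at 405 nm of released p-nitroaniline, 0 and 120 min; replicates: singlicate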
IMP-1 inh-2: blocks IMP-1 metallo-beta-lactamase in VIM-2 selectivity screen; shares compounds with VIM-2 inh; purified IMP-1, nitrocefin hydrolysis, epi-absorbance fluorescence; inhibition, % at 5.6 µM; 1,300 tested, under 10 active; call rule not given here;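 further: 0% = enzyme with vehicle and 100% = vehicle without enzyme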
VIM-2 FRET ctr: inhibits VIM-2 in FRET assay to exclude epi-absorbance artifacts; 1,300 tested, 23% active; inhibition, % at 5.6 µM; AID 1857; shares compounds with VIM-2 inh; purified VIM-2, CCF2 FRET substrate hydrolysis;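 active means inhibition above the mean of all tested compounds plus 3 SD, cut at about 19% in these data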;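 further: 0% = VIM-2 plus DMSO and 100% = no enzyme wells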
TEM-1 inh: selectivity counter-screen for VIM-2 inhibitors: E. coli TEM-1 inhibitors. Purified TEM-1, nitrocefin hydrolysis, epi-absorbance fluorescence. 1,300 tested, 3% active. shares compounds with VIM-2 inh. inhibition, % at 5.6 µM;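 active means inhibition above that campaign's mean inhibition plus 3 SD, cut at about 0.46% in these data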;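 further: 0% = TEM-1 with DMSO and 100% = TEM-1 with 100 µM potassium clavulanate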
VIM-2 inh conf: confirmation of P. aeruginosa VIM-2 metallo-beta-lactamase inhibitors; shares compounds with VIM-2 inh; purified VIM-2, nitrocefin hydrolysis, epi-absorbance; inhibition, % at 5.6 µM; 1,300 tested, 96% active; AID 2187;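 active means inhibition of the VIM-2 beta-lactamase enzyme above about 11% from the earlier first-round screen, limit read from the data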;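 further: 0% = VIM-2 with DMSO and 100% = buffer wells without enzyme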
The depositor's hits bear a star; i = inactive; nt = no result given; + = active, no number. Shown are actives, neighbours in structure and some others; about 1.7% of the full set was active somewhere.

SMILES	Neddylation inh	IMP-1 inh-1	procasp7 counter	PolyA inh	VIM-2 inh	procasp3 activ	IMP-1 inh-2	VIM-2 FRET ctr	TEM-1 inh	VIM-2 inh conf
CS(=O)(=O)c1ccc(C2=C(CNC(=O)c3ccncc3)[C@H]3CC[C@@H](C2)N3Cc2ccco2)cc1	i	nt	nt	nt	nt	nt	nt	nt	nt	nt
Cn1c(O)c(/C=N/NC(=O)c2ccncc2)c(=O)[nH]c1=S	i	-1	-9	-7	-1	-8	nt	nt	nt	nt
C=CCn1c(O)c(C(C)=NC2CCN(Cc3ccccc3)CC2)c(=O)[nH]c1=O	i	-3	7	-2	8.7*	-6	nt	nt	nt	nt
Cc1cc(OC(C)C(=O)NCc2cccnc2)c2c3c(c(=O)oc2c1)CCC3 (stereo not drawn)	nt	-3	0	3	8.4*	2	nt	nt	nt	nt
Cc1cc(OCC(=O)N[C@H](C(=O)O)c2ccccc2)c2c3c(c(=O)oc2c1)CCC3	nt	-2	7	-13	17*	11	-3	26*	-7	21*
Nc1c2c(nc3sc4c(c13)CCCC4)CCCC2	i	-4	-3	-3	12*	11	nt	nt	nt	nt
O=c1c2ccccc2[se]n1-c1ccccc1	i	-2	-35	-6	27*	-35	-3	-87	-10	42*
C=CCn1c(O)c(C(C)=NCCCn2ccnc2)c(=O)[nH]c1=O	i	-2	2	-10	58*	-3	-3	-2	-6	78*
O=C1CCCC2=C1C(c1cccnc1)Nc1ccccc1N2 (stereo not drawn)	i	-4	9	-2	-3	-13	nt	nt	nt	nt
CCOC(=O)c1c(C)n(CCN2CCN(C)CC2)c2ccc(OC)cc12	i	-1	8	30	61*	5	0	2	0	80*
NP(=O)(Oc1ccc(Cl)cc1)Oc1ccc(Cl)cc1	i	7.7*	-11	-13	-3	-6	nt	nt	nt	nt
O=c1c2ccccc2nc(-c2ccccc2)n1-c1ccccc1	i	-4	-2	4	0	-6	nt	nt	nt	nt
COc1ccc(Cl)cc1N=Cc1c(O)n(C)c(=O)n(C)c1=O	nt	-1	4	-6	13*	1	-2	-2	-5	21*
O=P(O)(O)Cc1c(Cl)cccc1Cl	i	0	3	-6	12*	-7	nt	nt	nt	nt
CCOc1ccc(NC(=O)c2c(O)[nH]c(=O)[nH]c2=O)cc1	i	nt	13	16	nt	12	nt	nt	nt	nt
CNc1ccc2nc3ccccc3[n+](C)c2c1	i	-8	-14	-14	8.0*	-9	nt	nt	nt	nt
O=c1[nH]c2ccccc2n1C1CCN(C(c2nnnn2C2CCCCC2)C2CC2)CC1 (stereo not drawn)	i	nt	nt	nt	nt	nt	nt	nt	nt	nt
COC(=O)C1CN(C#N)N(c2ccc(Cl)cc2)C12c1ccccc1-c1ccccc12 (stereo not drawn)	i	-4	-14	-74	-5	-4	nt	nt	nt	nt
Cc1ccc(-c2cc(-c3ccc(C)cc3)[n+](-c3ccc(C(=O)O)cc3)c(-c3ccc(C)cc3)c2)cc1	+	nt	-3	6	nt	-4	nt	nt	nt	nt
C[N+]12CCC(CC1)C(C(O)(c1ccccc1)c1cccs1)C2 (stereo not drawn)	i	12*	4	-12	-2	-6	nt	nt	nt	nt
Cc1cc(OC(C)C(=O)NCc2ccncc2)c2c3c(c(=O)oc2c1)CCCC3 (stereo not drawn)	nt	3	1	-8	26*	-5	-2	-4	-9	32*
O=[N+]([O-])c1ccc(-c2ccccc2)c([As](=O)(O)O)c1	i	-1	-4	-2	76*	-1	-3	82*	-3	80*
Cc1cc(=O)oc2cc(OCC(=O)N3CCN(Cc4ccc5c(c4)OCO5)CC3)ccc12	i	0	11	-1	9.7*	1	nt	nt	nt	nt
S=C1Nc2ccccc2Sc2ccccc21	i	-3	-2	-6	-5	-13	nt	nt	nt	nt
Cc1cc(OCC(=O)NC(Cc2ccc(Cl)cc2)C(=O)O)c2c3c(c(=O)oc2c1)CCC3 (stereo not drawn)	nt	-1	-1	20	19*	12	-4	33*	-7	19*
SMILES	Neddylation inh	IMP-1 inh-1	procasp7 counter	PolyA inh	VIM-2 inh	procasp3 activ	IMP-1 inh-2	VIM-2 FRET ctr	TEM-1 inh	VIM-2 inh conf
O=C1NCN(c2ccccc2)C12CCN(C(CCc1ccccc1)c1nnnn1Cc1ccccc1)CC2 (stereo not drawn)	i	nt	nt	nt	nt	nt	nt	nt	nt	nt
c1ccc2c(CN3CCCCC3)c[nH]c2c1	i	-4	5	10	-3	4	nt	nt	nt	nt
Cc1cc(OC(C)C(=O)NCc2ccncc2)c2c3c(c(=O)oc2c1)CCC3 (stereo not drawn)	nt	-3	12	-16	26*	-4	-3	-2	-8	42*
CCCC(C)n1[nH]c(=O)c2c1NC(=O)CSC2c1ccccc1 (stereo not drawn)	i	-2	9	3	-1	5	nt	nt	nt	nt
Fc1ccc(Cn2nnnc2CN2CCC(n3nnc4cc(C(F)(F)F)ccc43)CC2)cc1	i	-2	3	18	-1	12	nt	nt	nt	nt
COC(=O)C1C=C2c3cccc4[nH]cc(c34)CC2N(C)C1 (stereo not drawn)	nt	6.8*	nt	nt	6	nt	nt	nt	nt	nt
CN1CCN(c2ccc(NC(=O)Oc3ccccc3)cc2)CC1	i	-5	5	6	29*	-3	-5	-4	-6	24*
O=c1c2ccccc2[nH]c(=S)n1-c1cccc(C(F)(F)F)c1	i	nt	nt	nt	nt	nt	nt	nt	nt	nt
Cc1ccccc1OP(N)(=O)Oc1ccccc1C	i	-2	2	7	-2	2	nt	nt	nt	nt
O=C(Cn1cc(C=C2C(=O)NC(=O)NC2=O)c2ccccc21)NCC1CCCO1 (stereo not drawn)	i	-2	-12	2	0	-10	nt	nt	nt	nt
CC[C@@H](CO)NC(=O)[C@@H]1C=C2c3cccc4[nH]cc(c34)C[C@H]2N(C)C1	+	nt	nt	nt	nt	nt	nt	nt	nt	nt
Cc1cc(OCC(=O)NCc2ccncc2)c2c3c(c(=O)oc2c1)CCCC3	nt	-2	9	8	40*	-2	-3	2	-12	52*
C/C(=N\NC(=O)c1ccccc1)c1c(O)n(C2CCCCC2)c(=O)[nH]c1=O	i	-2	-19	-5	-4	-12	nt	nt	nt	nt
